Laboratory results published in ChEMBL document CHEMBL4145449, “Synthesis and biological evaluation of novel thiazole- VX-809 hybrid derivatives as F508del correctors by QSAR-based filtering tools” (Eur J Med Chem, 2018).
Active and inactive are the calls of the source. The calls are words filed in the database; no cut-off is given here.

Tests used:
Assay type in all cases: cell-based
[1] = molecular target: Cystic fibrosis transmembrane conductance regulator (Homo sapiens, UniProt P13569, F508DEL); experiment: Corrector activity at CFTR F508-del mutant (unknown origin) expressed in human CFBE41o cells harboring HS-YFP preincubated for 24 hrs followed by forskolin/genistein stimulation for 30 mins by fluorescence assay
Sequence of Cystic fibrosis transmembrane conductance regulator (P13569 as listed by the source): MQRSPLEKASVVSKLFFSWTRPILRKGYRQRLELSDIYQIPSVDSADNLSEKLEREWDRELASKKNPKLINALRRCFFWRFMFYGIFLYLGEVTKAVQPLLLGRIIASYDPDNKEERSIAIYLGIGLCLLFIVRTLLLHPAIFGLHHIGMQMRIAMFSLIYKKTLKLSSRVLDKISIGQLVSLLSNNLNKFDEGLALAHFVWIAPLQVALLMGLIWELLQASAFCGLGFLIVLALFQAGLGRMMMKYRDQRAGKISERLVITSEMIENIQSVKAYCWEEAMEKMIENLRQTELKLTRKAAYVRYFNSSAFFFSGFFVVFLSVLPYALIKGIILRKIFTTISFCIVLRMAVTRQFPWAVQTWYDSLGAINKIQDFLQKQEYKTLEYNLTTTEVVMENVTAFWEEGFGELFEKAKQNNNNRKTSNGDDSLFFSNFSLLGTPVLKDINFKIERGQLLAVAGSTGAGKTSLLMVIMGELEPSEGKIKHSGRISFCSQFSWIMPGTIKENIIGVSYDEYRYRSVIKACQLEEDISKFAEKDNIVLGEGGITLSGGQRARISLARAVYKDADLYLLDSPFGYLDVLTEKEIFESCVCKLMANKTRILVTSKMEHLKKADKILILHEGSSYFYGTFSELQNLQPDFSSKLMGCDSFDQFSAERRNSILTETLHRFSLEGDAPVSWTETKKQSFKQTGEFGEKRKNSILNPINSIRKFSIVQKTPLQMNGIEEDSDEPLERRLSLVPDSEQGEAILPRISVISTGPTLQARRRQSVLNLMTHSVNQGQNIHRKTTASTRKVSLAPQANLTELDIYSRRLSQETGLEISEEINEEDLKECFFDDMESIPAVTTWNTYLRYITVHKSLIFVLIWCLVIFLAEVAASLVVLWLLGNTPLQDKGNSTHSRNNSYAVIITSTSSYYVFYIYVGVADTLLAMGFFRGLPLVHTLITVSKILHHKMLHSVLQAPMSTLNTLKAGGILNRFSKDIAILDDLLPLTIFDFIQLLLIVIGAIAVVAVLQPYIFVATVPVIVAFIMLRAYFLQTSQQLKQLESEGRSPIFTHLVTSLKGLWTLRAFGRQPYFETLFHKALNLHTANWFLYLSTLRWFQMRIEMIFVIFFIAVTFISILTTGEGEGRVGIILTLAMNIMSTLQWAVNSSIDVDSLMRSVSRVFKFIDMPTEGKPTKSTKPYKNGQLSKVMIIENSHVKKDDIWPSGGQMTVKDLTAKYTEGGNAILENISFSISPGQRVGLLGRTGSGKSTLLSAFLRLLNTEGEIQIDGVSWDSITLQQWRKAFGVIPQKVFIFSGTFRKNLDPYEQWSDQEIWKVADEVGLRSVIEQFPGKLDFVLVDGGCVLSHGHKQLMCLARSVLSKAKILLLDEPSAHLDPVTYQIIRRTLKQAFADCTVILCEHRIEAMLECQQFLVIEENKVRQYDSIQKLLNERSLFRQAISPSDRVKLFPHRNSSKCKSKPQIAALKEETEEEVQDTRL

[2] = test system: Cystic fibrosis transmembrane conductance regulator (Homo sapiens), P13569 [F508del]; experiment: Synergistic corrector activity at CFTR F508-del mutant (unknown origin) expressed in human CFBE41o cells harboring HS-YFP preincubated for 24 hrs followed by forskolin/genistein stimulation for 30 mins in presence of VX-809 by fluorescence assay
Sequence of Cystic fibrosis transmembrane conductance regulator (Homo sapiens), P13569 [F508del] (P13569 as listed by the source): as above
How it was run: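 CFBE41o- cells co-expressing F508del-CFTR and HS-YFP treated 24 h with compound (2, 10 or 25 μM) together with VX-809 (1 μM), then stimulated 30 min at 37 °C with forskolin (20 μM) and genistein (50 μM). Iodide influx (final 100 mM) measured as HS-YFP quenching rate.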

[3] = test system: Cystic fibrosis transmembrane conductance regulator (Homo sapiens), P13569 [F508del]; experiment: Potentiator activity at CFTR F508-del mutant (unknown origin) expressed in human CFBE41o cells harboring HS-YFP assessed as increase in forskolin-stimulated aninon permeability up to 25 uM after 30 mins by fluorescence assay
How it was run: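 F508del-CFTR/HS-YFP CFBE41o- cells were rescued by 24 h incubation at 27 °C, then exposed 30 min to forskolin (20 μM) plus test compound in PBS. Iodide added to final 100 mM; HS-YFP quenching rate (initial slope dF/dt) from exponential fit of final 10 s, normalized to initial background-subtracted fluorescence; compared with forskolin alone.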

SMILES	EC50 ([1]; read-out: pEC50 (converted)) [µM]	Activity [2]	Activity [3]	EC50 ([1]; read-out: EC50) [µM]
CN(C)CCN1CCN(c2nc(-c3cccnc3)nc3c2CN(Cc2ccccc2)CC3)CC1	> 100	–	–	–
CN(C)CCN1CCN(c2nc(-c3ccncc3)nc3c2CN(Cc2ccccc2)CC3)CC1	100	–	–	–
COc1ccc(NC(=O)c2cc(-c3sc(NC(=O)C(C)(C)C)nc3C)n(-c3ccc(Br)cc3)n2)cc1	3.39	–	–	–
Fc1ccc(CN2CCc3nc(-c4ccccn4)nc(NCCCN4CCCC4)c3C2)cc1	0.2	–	–	–
Cc1cc(C)c2cc(C#N)c(NCCNC(=O)c3ccccc3)nc2c1	> 100	–	–	–
CN(C)CCN1CCN(c2nc(-c3ccccn3)nc3c2CN(C(=O)c2ccccc2)CC3)CC1	100	–	–	–
COc1ccc(Cl)cc1Cc1cc(-c2sc(NC(=O)C(C)(C)C)nc2C)nn1C(=O)N1CCOCC1	1	–	–	–
Cc1nc(NC(=O)C(C)(C)C)sc1-c1cc(Cc2ccccc2)n(C(=O)NCc2ccccc2)n1	0.759	–	–	–
COc1ccccc1C(=O)NCCCNc1nc2cc(C)cc(C)c2cc1C#N	> 100	–	–	–
Cc1cc(C)c2cc(C#N)c(N3CCN(C(=O)c4ccncc4)CC3)nc2c1	100	–	–	–
C=CCc1cc(-c2sc(NC(=O)C(C)(C)C)nc2C)nn1C(=O)Nc1ccccc1	3.02	–	–	–
COc1cccc(C(=O)N2CCN(c3nc4cc(C)cc(C)c4cc3C#N)CC2)c1	100	–	–	–
CN(C)CCN1CCN(c2nc(-c3ccccn3)nc3c2CN(S(=O)(=O)c2ccccc2)CC3)CC1	100	–	–	–
NC(=O)C1CCN(c2nc(-c3cccnc3)nc3c2CN(Cc2ccccc2)CC3)CC1	> 100	–	–	–
Cc1cc(C)c2cc(C#N)c(N3CCN(C(=O)c4cccnc4)CC3)nc2c1	100	–	–	–
COc1ccc(C(=O)N2CCN(c3nc4cc(C)cc(C)c4cc3C#N)CC2)cc1	100	–	–	–
Cc1cc(C)c2cc(C#N)c(NCCCNC(=O)c3ccncc3)nc2c1	13.2	–	–	–
Cc1cc(C)c2cc(C#N)c(NCCNC(=O)c3ccccn3)nc2c1	> 100	–	–	–
CCOC(=O)n1nc(-c2sc(NC(=O)C(C)(C)C)nc2C)cc1Cc1ccccc1	8.51	–	–	–
Cc1cc(C)c2cc(C#N)c(N3CCN(C(=O)c4ccccn4)CC3)nc2c1	100	–	–	–
CN1CCN(CCCNc2nc(-c3cccnc3)nc3c2CN(Cc2ccccc2)CC3)CC1	> 100	–	–	–
NC(=O)CN1CCN(c2nc(-c3cccnc3)nc3c2CN(Cc2ccccc2)CC3)CC1	100	–	–	–
COc1ccc(Cl)cc1Cc1cc(-c2sc(NC(=O)C(C)(C)C)nc2C)nn1C(=O)NCCO	3.02	–	–	–
COc1ccc(CN2CCc3nc(-c4ccccn4)nc(N4CCN(CCN(C)C)CC4)c3C2)cc1	100	–	–	–
C=CCc1cc(-c2sc(NC(=O)C(C)(C)C)nc2C)nn1C(=O)Nc1ccc(OC)cc1	0.933	–	–	–
CN1CCN(CCCNc2nc(-c3ccncc3)nc3c2CN(Cc2ccccc2)CC3)CC1	100	–	–	–
COc1ccccc1C(=O)N1CCN(c2nc3cc(C)cc(C)c3cc2C#N)CC1	100	–	–	–
Cc1cc(C)c2cc(C#N)c(NCCCNC(=O)c3ccccn3)nc2c1	100	–	–	–
COc1ccc(NC(=O)n2nc(-c3sc(NC(=O)C(C)(C)C)nc3C)cc2Cc2cc(Cl)ccc2OC)cc1	1	–	–	–

Now from value to molecule:

EC50 ([1]; read-out: pEC50 (converted)) [µM]	Activity [2]	Activity [3]	EC50 ([1]; read-out: EC50) [µM]	SMILES
100	–	–	–	CN(C)CCN1CCN(c2nc(-c3ccccn3)nc3c2CN(Cc2ccc(F)cc2)CC3)CC1
–	inactive	inactive	5.4	Cc1sc(NC(=O)C2(c3ccc4c(c3)OC(F)(F)O4)CC2)nc1-c1cccc(Cl)c1
–	inactive	inactive	2.1	O=C(Nc1nc(-c2cccc(F)c2)cs1)C1(c2ccc3c(c2)OCO3)CC1
–	inactive	inactive	3.8	Cc1sc(NC(=O)C2(c3ccc4c(c3)OC(F)(F)O4)CC2)nc1-c1ccc(Br)cc1
–	inactive	inactive	0.087	O=C(c1ccccc1)c1sc(NC(=O)C2(c3ccc4c(c3)OCO4)CC2)nc1-c1ccccc1
–	inactive	inactive	2.9	Cc1sc(NC(=O)C2(c3ccc4c(c3)OCO4)CC2)nc1-c1ccc(Cl)cc1
–	inactive	inactive	1.9	Cc1sc(NC(=O)C2(c3ccc4c(c3)OCO4)CC2)nc1-c1ccc(Br)cc1
–	inactive	inactive	8.2	O=C(Nc1nc(-c2cccc(Cl)c2)cs1)C1(c2ccc3c(c2)OCO3)CC1
–	inactive	inactive	0.9	CCOC(=O)c1sc(NC(=O)C2(c3ccc4c(c3)OCO4)CC2)nc1-c1ccc(Cl)cc1
–	inactive	inactive	1.7	O=C(Nc1nc(-c2ccc(O)cc2)cs1)C1(c2ccc3c(c2)OC(F)(F)O3)CC1
> 5.01	inactive	inactive	> 5	CC(=O)Nc1ccc(-c2csc(NC(=O)C3(c4ccc5c(c4)OCO5)CC3)n2)cc1
100	–	–	–	CCN(C(C)=O)C1CCN(c2nc(-c3ccccn3)nc3c2CN(Cc2ccc(Cl)cc2)CC3)C1 (configuration not stated)
–	inactive	inactive	1.2	O=C(Nc1nc(-c2ccc(I)cc2)cs1)C1(c2ccc3c(c2)OCO3)CC1
0.708	–	–	–	COc1ccc(Cl)cc1Nc1nc(-c2sc(NC(=O)C(C)(C)C)nc2C)cs1
0.2	–	–	–	CC(=O)NCCCNc1nc(-c2ccccn2)nc2c1CN(Cc1ccc(F)cc1)CC2
–	inactive	inactive	–	CC(=O)c1sc(NC(=O)C2(c3ccc4c(c3)OCO4)CC2)nc1C
–	inactive	inactive	–	O=C(Nc1nc(-c2cccc(Cl)c2)cs1)C1(c2ccc3c(c2)OC(F)(F)O3)CC1
–	inactive	inactive	0.55	CCOC(=O)c1sc(NC(=O)C2(c3ccc4c(c3)OCO4)CC2)nc1-c1cccc(Cl)c1
–	inactive	inactive	8	CSc1cccc(NC(=O)C2(c3ccc4c(c3)OCO4)CC2)c1
> 5.01	inactive	inactive	> 5	O=C(O)c1ccc(-c2csc(NC(=O)C3(c4ccc5c(c4)OCO5)CC3)n2)cc1
–	inactive	inactive	1.3	O=C(Nc1nc(-c2cccc(O)c2)cs1)C1(c2ccc3c(c2)OC(F)(F)O3)CC1
–	inactive	inactive	1.8	O=C(Nc1nc(-c2ccc(O)cc2)cs1)C1(c2ccc3c(c2)OCO3)CC1
–	inactive	inactive	2.9	O=C(Nc1nc(-c2ccc(Cl)cc2)cs1)C1(c2ccc3c(c2)OCO3)CC1
–	inactive	inactive	2.9	Cc1sc(NC(=O)C2(c3ccc4c(c3)OCO4)CC2)nc1-c1ccc(C(=O)O)cc1
–	inactive	inactive	0.3	CCOC(=O)c1sc(NC(=O)C2(c3ccc4c(c3)OCO4)CC2)nc1-c1ccc(Br)cc1
–	inactive	inactive	2.3	Cc1sc(NC(=O)C2(c3ccc4c(c3)OCO4)CC2)nc1-c1cccc(Cl)c1
–	inactive	inactive	1.6	Cc1sc(NC(=O)C2(c3ccc4c(c3)OCO4)CC2)nc1-c1ccccc1
